The test system of assay [1] is Staphylococcus aureus. The assay can be described thus: Antibacterial activity against 10^5 CFU/ml Staphylococcus aureus ATCC 6538 after 48 hrs. It counts as functional. Conditions: ATCC 6538, 48 h. The gist of the method: (§1)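 Spots of 5 μl inoculum (10-fold dilutions, 1 × 10⁹ to 1 × 10⁵ CFU/ml in HEPES) applied in triplicate. Incubated at 35°C and read visually at 24 and 48 h. MIC taken as no growth or <10 colonies in every spot of the triplicate.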

The test system of assay [2] is Staphylococcus aureus. Nature of the assay: Antibacterial activity against 10^6 CFU/ml Staphylococcus aureus ATCC 6538 after 48 hrs. It counts as functional. The settings on record: ATCC 6538, 48 h. The gist of the method: as §1
Assay [3] relates to Staphylococcus aureus. The assay can be described thus: Antibacterial activity against 10^7 CFU/ml Staphylococcus aureus ATCC 6538 after 48 hrs. Conditions: ATCC 6538, 48 h. The assay is classed as functional. The gist of the method: as §1
The subject of assay [4] is Staphylococcus aureus. Nature of the assay: Antibacterial activity against 10^8 CFU/ml Staphylococcus aureus ATCC 6538 after 48 hrs. It counts as functional. Conditions: ATCC 6538, 48 h. The essentials:
as §1

Assay [5] deals with Staphylococcus aureus. The assay can be described thus: Antibacterial activity against 10^9 CFU/ml Staphylococcus aureus ATCC 6538 after 48 hrs. It counts as functional. Conditions: ATCC 6538, 48 h. The gist of the method:
as §1

For assay [6], the system named is Staphylococcus aureus. The assay can be described thus: Loss of membrane integrity in Staphylococcus aureus ATCC 6538 at above 4.5 ug/ml. The assay is classed as functional, organism-based. The essentials:
(§2)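 Cells (final 2 × 10⁹ CFU/ml) exposed to 4.5 to 18 μg/ml biocide or HEPES at 25°C, shaken. Samples filtered (0.45 μm) at timed points up to 240 min. K⁺ measured by flame emission at 766.5 nm and 260-nm material by A260. Each expressed as percent of the maximal pool (cetrimide 1 mM; TCA extraction). Mean % leakage at 30 min plotted against concentration.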

Assay [7] has as its system Staphylococcus aureus. Nature of the assay: Induction of membrane collapse in Staphylococcus aureus ATCC 6538 at 12 ug/ml. The assay is classed as functional, organism-based. The gist of the method: as §2
For assay [8], the system named is Staphylococcus aureus. The assay can be described thus: Reduction of cell count in Staphylococcus aureus ATCC 6538 between 6 to 18 hrs exposure. The assay is classed as functional. Further details: scale not given: the % may be the effect or the level left. The essentials:
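Cells pre-exposed 4 h at 35°C to 9 μg/ml biocide, neutralized, washed, and held in HEPES at 35°C. Samples taken at 0 to 48 h, serially diluted, plated on TSA, incubated 18 h at 37°C and counted as CFU/ml.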

For assay [9], the system named is Staphylococcus aureus. Nature of the assay: Induction of autolysis in Staphylococcus aureus ATCC 6538 at 9 ug/ml. It counts as functional, organism-based. The gist of the method: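 Washed cells (final 2 × 10⁹ CFU/ml) held with biocide at 9 μg/ml in HEPES at 35°C for 4 h, shaken. Then neutralized with lecithin/Tween 80, washed, and resuspended in HEPES at 35°C. Filtrates (0.45 μm) taken at 0, 2, 4, 18, 22 and 24 h and read at A260. Autolysis taken as 260-nm leakage above the TCA-extractable pool.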

The subject of assay [10] is Staphylococcus aureus. Nature of the assay: Intracellular coagulation in Staphylococcus aureus ATCC 6538 at tested concentrations 4.5, 9, 12 and 15 ug/ml. The assay is classed as functional, organism-based.

Molecules are shown by their SMILES. Calls of active or inactive are those of the source. No cut-off for these calls is given here.

The term MIC denotes the least concentration at which growth counts as inhibited. Take `CCCCCCCCCC[N+](C)(C)CCCCCCCCCC.[Cl-]` [DIDECYLDIMETHYLAMMONIUM CHLORIDE]: the MIC with Staphylococcus aureus [1] worked out at 0.4 µg/mL; against Staphylococcus aureus [2] it was 0.4 µg/mL; with Staphylococcus aureus [3], 0.4 µg/mL; in the assay with Staphylococcus aureus [4], 0.6 µg/mL; in the assay with Staphylococcus aureus [5], 1.6 µg/mL. Further, the outcome in the assay with Staphylococcus aureus [6], in the assay with Staphylococcus aureus [7] and in the assay on Staphylococcus aureus [9] was Active. The Activity in the assay with Staphylococcus aureus [8] is recorded as 90%. Also, in the assay on Staphylococcus aureus [10], the outcome was inactive.

For the origin of these results see ChEMBL document CHEMBL1142147, “Action of disinfectant quaternary ammonium compounds against Staphylococcus aureus” (2007).
